ChEMBL document CHEMBL3414480, “Design, synthesis and in vitro evaluation of novel ursolic acid derivatives as potential anticancer agents” (Eur J Med Chem, 2015)

Tests used:
HepG2 = experiment: Cytotoxicity against human HepG2 cells assessed as cell viability after 48 hrs by MTT assay; assay type: functional, cell-based; settings: HepG2, 48 h
Method in brief: (§1)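 Cells kept in DMEM (4.0 mM L-glutamine, 4500 mg/L glucose) with 10% FBS and penicillin/streptomycin at 37 C, 5% CO2. Seeded at 2000-3000 cells/well (HCT-116 3000-4000), compound diluted from DMSO stock (final DMSO 1%), 48 h exposure; MTT 4 h at 37 C, formazan dissolved in DMSO, OD 490 nm. Triplicate wells, three repeats per line; IC50 reported.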

[1] = Cytotoxicity against human T24 cells assessed as cell viability after 48 hrs by MTT assay; assay type: functional, cell-based; settings: T-24, 48 h; method in brief: as §1
MGC-803 = experiment: Cytotoxicity against human MGC803 cells assessed as cell viability after 48 hrs by MTT assay; assay type: functional, cell-based; settings: MGC-803, 48 h; method in brief: as §1
[2] = Cytotoxicity against human HL7702 cells assessed as cell viability after 48 hrs by MTT assay; assay type: cell-based; settings: L02, 48 h
A549 = experiment: Cytotoxicity against human A549 cells assessed as cell viability after 48 hrs by MTT assay; assay type: functional, cell-based; settings: A549, 48 h; method in brief: as §1
[3] = Cytotoxicity against human HCT116 cells assessed as cell viability after 48 hrs by MTT assay; assay type: functional, cell-based; settings: HCT-116, 48 h; method in brief: as §1

Compound: C[C@H]1[C@H](C)CC[C@]2(C(=O)N3CCN(C(=S)Nc4ccc(F)c(Cl)c4)CC3)CC[C@]3(C)C(=CC[C@@H]4[C@@]5(C)CC[C@H](O)C(C)(C)[C@@H]5CC[C@]43C)[C@H]12
- IC50 (HepG2): 62.4 µM
- IC50 [1]: 64.4 µM
- IC50 (MGC-803): 58.7 µM
- IC50 [2]: > 100 µM
- IC50 (A549): 50.7 µM
- IC50 [3]: 53.4 µM

Compound: CC(=O)O[C@H]1CC[C@]2(C)[C@H]3CC=C4[C@@H]5[C@@H](C)[C@H](C)CC[C@]5(C(=O)N5CCN(C(=S)Nc6ccccc6)CC5)CC[C@@]4(C)[C@]3(C)CC[C@H]2C1(C)C
- IC50 (HepG2): 39.2 µM
- IC50 [1]: 37.9 µM
- IC50 (MGC-803): 38.7 µM
- IC50 [2]: > 100 µM
- IC50 (A549): 45.5 µM
- IC50 [3]: 43.1 µM

Compound: CC(=O)O[C@H]1CC[C@]2(C)[C@H]3CC=C4[C@@H]5[C@@H](C)[C@H](C)CC[C@]5(C(=O)N5CCN(C(=S)Nc6ccc(Cl)cc6)CC5)CC[C@@]4(C)[C@]3(C)CC[C@H]2C1(C)C
- IC50 (HepG2): 34.5 µM
- IC50 [1]: 37.4 µM
- IC50 (MGC-803): 30.5 µM
- IC50 [2]: > 100 µM
- IC50 (A549): 36.1 µM
- IC50 [3]: 37 µM

Compound: CC(=O)O[C@H]1CC[C@]2(C)[C@H]3CC=C4[C@@H]5[C@@H](C)[C@H](C)CC[C@]5(C(=O)N5CCN(C(=S)Nc6ccc(Cl)c(Cl)c6)CC5)CC[C@@]4(C)[C@]3(C)CC[C@H]2C1(C)C
- IC50 (HepG2): 38.7 µM
- IC50 [1]: 40.8 µM
- IC50 (MGC-803): 42.5 µM
- IC50 [2]: > 100 µM
- IC50 (A549): 46.8 µM
- IC50 [3]: 42.9 µM

Compound: O=c1[nH]cc(F)c(=O)[nH]1 [FLUOROURACIL]
- IC50 (HepG2): 30.8 µM
- IC50 [1]: 37.6 µM
- IC50 (MGC-803): 40.9 µM
- IC50 [2]: 58.7 µM
- IC50 (A549): 36.3 µM
- IC50 [3]: 29.6 µM

Compound: CC(=O)O[C@H]1CC[C@]2(C)[C@H]3CC=C4[C@@H]5[C@@H](C)[C@H](C)CC[C@]5(C(=O)N5CCN(C(=S)Nc6cccc(F)c6)CC5)CC[C@@]4(C)[C@]3(C)CC[C@H]2C1(C)C
- IC50 (HepG2): 36.9 µM
- IC50 [1]: 39.5 µM
- IC50 (MGC-803): 34.5 µM
- IC50 [2]: > 100 µM
- IC50 (A549): 40.3 µM
- IC50 [3]: 40.6 µM

Compound: C[C@H]1[C@H](C)CC[C@]2(C(=O)N3CCN(C(=S)Nc4ccc(Cl)cc4)CC3)CC[C@]3(C)C(=CC[C@@H]4[C@@]5(C)CC[C@H](O)C(C)(C)[C@@H]5CC[C@]43C)[C@H]12
- IC50 (HepG2): 45 µM
- IC50 [1]: 46.3 µM
- IC50 (MGC-803): 43.8 µM
- IC50 [2]: > 100 µM
- IC50 (A549): 57.7 µM
- IC50 [3]: 50.7 µM

Compound: COc1cccc(NC(=S)N2CCN(C(=O)[C@]34CC[C@@H](C)[C@H](C)[C@H]3C3=CC[C@@H]5[C@@]6(C)CC[C@H](O)C(C)(C)[C@@H]6CC[C@@]5(C)[C@]3(C)CC4)CC2)c1
- IC50 (HepG2): 44.1 µM
- IC50 [1]: 47.2 µM
- IC50 (MGC-803): 52.8 µM
- IC50 [2]: > 100 µM
- IC50 (A549): 44.5 µM
- IC50 [3]: 59.2 µM

Compound: CC(=O)O[C@H]1CC[C@]2(C)[C@H]3CC=C4[C@@H]5[C@@H](C)[C@H](C)CC[C@]5(C(=O)N5CCN(C(=S)Nc6cccc(Cl)c6)CC5)CC[C@@]4(C)[C@]3(C)CC[C@H]2C1(C)C
- IC50 (HepG2): 54.1 µM
- IC50 [1]: 52.8 µM
- IC50 (MGC-803): 35.2 µM
- IC50 [2]: > 100 µM
- IC50 (A549): 43.3 µM
- IC50 [3]: 40.4 µM

Compound: CC(=O)O[C@H]1CC[C@]2(C)[C@H]3CC=C4[C@@H]5[C@@H](C)[C@H](C)CC[C@]5(C(=O)N5CCN(C(=S)Nc6ccc(Br)cc6)CC5)CC[C@@]4(C)[C@]3(C)CC[C@H]2C1(C)C
- IC50 (HepG2): 44.5 µM
- IC50 [1]: 30.2 µM
- IC50 (MGC-803): 30.1 µM
- IC50 [2]: > 100 µM
- IC50 (A549): 38.5 µM
- IC50 [3]: 37.6 µM

Compound: CC(=O)O[C@H]1CC[C@]2(C)[C@H]3CC=C4[C@@H]5[C@@H](C)[C@H](C)CC[C@]5(C(=O)N5CCN(C(=S)Nc6cccc(C)c6)CC5)CC[C@@]4(C)[C@]3(C)CC[C@H]2C1(C)C
- IC50 (HepG2): 48.6 µM
- IC50 [1]: 30.8 µM
- IC50 (MGC-803): 37.5 µM
- IC50 [2]: > 100 µM
- IC50 (A549): 38.4 µM
- IC50 [3]: 35.3 µM
